This is a sample that favours compounds with a hit; in the whole collection about 9.6% have one here.
Ba/F3 V617F tox: loss of viability in JAK2V617F-driven Ba/F3 cells | inhibition, % at 5.6 µM | Ba/F3 EpoR-JAK2V617F viability, ATP luminescence | actives 1.1% (n = 220,000);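 active = inhibition above the campaign mean plus 3 SD over all tested compounds, cut at about 24% in these data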;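 also: cytokine-independent growth of Ba/F3 cells driven by EpoR plus mutant JAK2; 0% = DMSO-treated cells and 100% = JAK inhibitor I control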
APP transl inh: APP translation inhibition | SH-SY5Y APP 5'UTR-luciferase reporter, luminescence | inhibition, % at 2 µM | actives 0.82% (n = 190,000) | AID 1285;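 active = inhibition above a set limit, derived from the sample mean plus 3 SD, cut at about 45% in these data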
BaF3 parental: reduces parental Ba/F3 cell viability, JAK2V617F counter-screen. actives 1.1% (n = 220,000). inhibition, % at 5.6 µM. CellTiter-Glo ATP luminescence;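 active = inhibition above a per-campaign cutoff, the mean inhibition of all tested compounds plus 3 SD, cut at about 27% in these data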;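 also: 0% = DMSO wells and 100% = JAK Inhibitor I control wells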
bCat nuc transl: alters nuclear translocation of beta-catenin in HeLa cells; immunofluorescence imaging; nuclear translocation activity, % at 5 µM; actives 0.3% (n = 190,000);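 active = nuclear translocation activity above 50% at 5 µM, with a well cell count of 50 or more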;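 also: per-cell ratio of nuclear to cytoplasmic median beta-catenin stain intensity; plate controls were DMSO negative control for no effect and GSK-3 inhibitor IX positive control for full effect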
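Test system: human HeLa cell line; Doses: 5 µM primary, 0.02–20 µM confirmation; Incubation: 24 h compound exposure, 37°C; Detection: beta-catenin immunofluorescence imaging with DAPI; Read-out: beta-catenin nuclear/cytoplasmic ratio, % activation.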
MT stabilizer: stabilizes microtubules in HeLa cells; HeLa tubulin immunostaining HCS, 24 h; share of cells brighter than vehicle mean+2SD; % tubulin-high responders, % at 10 µM; actives 0.83% (n = 200,000);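 active = plate Z-score above 3 for both tubulin-high and condensed-nucleus cell shares, with cell loss under 80%, at 10 µM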;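 also: anti alpha tubulin signal scored within the nucleus-defined area of each cell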
L major viab: reduces viability of Leishmania major promastigotes; resazurin fluorescence viability; inhibition, % at 10 µM; actives 9% (n = 200,000); in the data active = inhibition above about 50%;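 also: promastigotes grown with compound for 44 hours at 28 °C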
Active calls of the source: *; x = not tested or not shown.

SMILES	Ba/F3 V617F tox	APP transl inh	BaF3 parental	bCat nuc transl	MT stabilizer	L major viab
CCOC(=O)N1CCN(CCC(=O)c2ccc(Cl)cc2)CC1	2	-10	0	x	2	94*
CC1(C)CCCN(C(=O)c2ccc3c(c2NCCO)C(=O)c2ccccc2C3=O)C1	1	8	4	-2	4	100*
Cc1ccccc1C(=O)Oc1cccc(Nc2ncnc3ccccc23)c1	4	-23	6	x	3	57*
COC(=O)CCCCCCCCCC[N+]1(C)CCCCC1	1	2	2	-3	3	17
Cc1nn2c(-c3cccc(NC(=O)c4ccco4)c3)nnc2c2ccccc12	-3	14	2	x	3	101*
CSc1nc(N)nc(SCC(=O)Nc2ccc(Cl)cc2)c1C#N	-4	-25	4	0	1	100*
CCOC(=O)c1c(NC(=O)CSc2nc3cc(Cl)ccc3c(=O)n2Cc2ccco2)sc(C(=O)N(C)C)c1C	2	8	7	2	3	78*
O=C(NC(=S)Nc1ccc2c(c1)OCCO2)c1cccc(Br)c1	6	-91	6	x	5	68*
CC1=CC(C)(C)N(S(=O)(=O)c2ccc(F)cc2)c2ccc(C)cc21	-2	10	0	33	24*	23
COc1ccc(-c2cc(C(=O)N3CCN(c4ccccc4)CC3)c3ccccc3n2)cc1OC	-1	-8	2	0	2	5
C[C@H]1C=C(C(=O)NC2CC2)O[C@@H](OCc2ccc(CO)cc2)C1	x	x	x	0	x	x
N/C(=N\OC(=O)N1c2ccccc2Sc2ccccc21)c1ccccc1	-1	-8	9	2	2	91*
COc1ccc(C2CC(c3ccccc3)=NN2C(=O)COC(=O)C2(C)CC2(Cl)Cl)cc1 (configuration not stated)	1	10	4	0	3	60*
CCOC(=O)C1(Cc2cccc(F)c2)CCN(C(=O)c2ccoc2C)CC1	2	-21	2	-1	2	34
CCN(CC(=O)NCc1ccccc1Cl)CC(=O)Nc1c(F)cccc1F	1	x	-1	2	x	x
Cn1nc2c3ccccc3n(Cc3ccccc3)c2nc1=S	0	x	-3	-2	x	x
Cc1cc(C)cc(N=c2c([N+](=O)[O-])nn(-c3ccc4c(c3)OCCO4)n2O)c1	1	23	5	-2	3	85*
O=C(Nc1nc2ccccc2s1)C1CCCO1 (configuration not stated)	-2	-49	95*	0	2	0
COCC(C)OC(=O)C(C#N)c1nc2ccccc2nc1N1CCN(Cc2ccccc2)CC1 (configuration not stated)	-1	-1	0	-1	3	67*
O=C1c2ccccc2C(=O)N1CCN1CCCCC1	2	5	6	2	3	-15
OCC1(Cc2ccc(Cl)cc2)CCN(Cc2ccccc2F)CC1	2	15	-1	0	3	57*
COc1ccc2nc(NC(=O)CSc3nc(C)cc(=O)[nH]3)sc2c1	-1	60*	3	0	2	-7
Cc1cccc(NC(=S)N=Nc2c(O)n(CN3CCOCC3)c3ccccc23)c1C	-3	22	7	-2	3	96*
Cc1cc(C)cc(NC(=O)CCN2CC(C)OC(C)C2)c1 (configuration not stated)	0	6	9	-6	3	80*
CCCCN1C(=O)C(=Nc2cccc3cnccc23)c2ccccc21	3	-42	4	1	10	77*
SMILES	Ba/F3 V617F tox	APP transl inh	BaF3 parental	bCat nuc transl	MT stabilizer	L major viab
Fc1ccc2[nH]c3c(N4CCN(C5CCCCC5)CC4)ncnc3c2c1	-2	8	5	2	4	85*
Nn1c(SCC(=O)N2CCc3ccccc3C2)nnc1-c1cccs1	2	8	2	2	2	1
N#C/C(=C/c1ccco1)C(N)=S	-2	x	6	-1	x	x
CCCOC(=O)c1ccc(-c2ccc(C=O)o2)cc1	-1	-105	0	2	2	44
CCCCNC(=S)N/N=C/c1ccc(C#N)cc1	1	11	6	1	3	-3
COc1ccc(CCNC(=O)C2CC(c3cc(C(F)(F)F)cc(C(F)(F)F)c3)=NO2)cc1 (configuration not stated)	x	x	x	0	x	x
CCn1cc(CNC(=S)Nc2cccc3ccccc23)cn1	-4	3	2	-1	3	23
CN1/C(=C/C(=O)c2nc(S(C)(=O)=O)ncc2Cl)C(C)(C)c2ccccc21	87*	57*	92*	1	2	83*
COc1ccc(/C=C/C(=O)N(Cc2cccs2)C2CCS(=O)(=O)C2)cc1 (configuration not stated)	-3	x	1	1	x	x
COc1ccccc1Oc1c(C)oc2c(CN3CCN(C)CC3)c(O)ccc2c1=O	3	-2	4	-2	4	21
COc1ccc(C2=NOC(C(=O)NCc3cccs3)C2)cc1OC (configuration not stated)	87*	x	76*	x	41*	-3
O=c1c(Cc2ccc(Cl)cc2)c(O)ccn1Cc1cccs1	0	-10	6	-4	3	10
O=C(CCOc1ccccc1)NCC(c1ccco1)N1CCCCC1 (configuration not stated)	-5	9	4	-2	4	-6
O=c1ccc(-c2ccccc2)no1	-4	x	2	-1	x	x
Cc1cccc(NC(=S)N(CCN(C)C)C(C)c2cccnc2)c1 (configuration not stated)	3	-12	8	-1	2	16
CCCCNc1cc(=O)oc2ccccc12	1	6	3	-2	2	8
COc1ccc(-c2cc(C(F)F)n3ncc(C(=O)n4ccnc4C)c3n2)cc1	-4	5	4	37	5	4
O=C(c1cc([N+](=O)[O-])ccc1N1CCCCC1)N1CCc2ccccc21	3	42	7	0	17*	27
COCCOC(=O)C1=C(C)NC2=C(C(=O)CC(C)(C)C2)C1c1cccnc1 (configuration not stated)	-1	-5	2	-1	1	64*
O=C(CSc1nnc(Cc2ccccc2)o1)N1CCc2ccccc21	0	0	4	-8	4	-3
CCn1cc(C(=O)OCc2cccc(Br)c2)c(=O)c2ccc(C)nc21	1	12	3	-1	1	14
NNC(=O)c1cc2ccccc2cc1O	-1	-16	3	2	4	64*
CCCC(=O)OCCNc1cc(Sc2nccn2C)c2nonc2c1[N+](=O)[O-]	-1	75*	3	4	3	100*
O=C(CN1CCN(c2ncc(C(F)(F)F)cc2Cl)CC1)N1CCN(c2ncc(C(F)(F)F)cc2Cl)CC1	2	-14	8	x	1	50*

Compound activity as filed in PubChem.
